Here are results for six compounds from ChEMBL document CHEMBL1148265, “Synthesis and biological activity of N-aryl-2-aminothiazoles: potent pan inhibitors of cyclin-dependent kinases” (Bioorg Med Chem Lett, 2004).

For orientation: IC50 means the midpoint of a concentration-inhibition curve. Low values mean greater potency in that assay, high ones weaker potency in that assay. By T/C is commonly meant the result in the treated group divided by that in the control group, in per cent.

One experiment relates to A2780. Description: Cytotoxic effect on human ovarian (A2780) cancer cell line. The class given is functional, cell-based.
Experiment [1] concerns the target Cyclin-dependent kinase 1/cyclin B (Homo sapiens, UniProt P06493). Briefly: Inhibition of cyclin-dependent kinase 1-cyclin B. Format: protein-complex assay. The method in brief: (§1)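 Cell-free kinase assay with the CDK/cyclin complex as enzyme. Read-out is phosphorylation of RB protein as substrate. IC50 values were reported.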
The target in experiment [2] is Cyclin-dependent kinase 2/cyclin E (Homo sapiens, UniProt P24941). Description: Inhibition of Cyclin-dependent kinase 2-cyclin E. Format: protein-complex assay. The method in brief:
as §1

Experiment [3] has as its target Cyclin-dependent kinase 4/cyclin D (Homo sapiens, UniProt P11802). Briefly: Inhibition of Cyclin-dependent kinase 4-cyclin D. The class given is protein-complex assay. The method in brief: as §1
Experiment [4] relates to Mus musculus. Description: In vivo anticancer activity of compound was determined as increase in survival time of treated groups versus untreated control against P388 murine leukemia in mice at 4 mg/kg. Format: functional. The gist of the method:
(§2)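 P388 murine leukemia cells implanted ip into immunocompetent mice. Drug given ip right after implantation, then once daily for 7 days (qdx7). Efficacy read as increase in lifespan, reported as the ratio of lifespan of the treated group (T) to the control group (C) (%T/C).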

The species entered for experiment [5] is Mus musculus. Briefly: Compound was tested binding to mouse serum. Format: functional. The gist of the method:
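Free versus bound fraction measured by equilibrium dialysis against mouse serum.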

Experiment [6] concerns Mus musculus. Description: In vivo anticancer activity of compound was determined as increase in survival time of treated groups versus untreated control against P388 murine leukemia in mice at 90 mg/kg. Format: functional. The method in brief: as §2

`CC(C)(C)c1cnc(CSc2cnc(Nc3ccccc3)s2)o1`: the IC50 was 140 nM in the experiment on A2780, 12 nM in experiment [1], 4 nM in experiment [2] and 78 nM in experiment [3].
Take `CC(C)(CO)CNCc1ccc(Nc2ncc(SCc3ncc(C(C)(C)C)o3)s2)nc1`: the IC50 came to 3 nM in the experiment with A2780, 18 nM in experiment [1], 3 nM in experiment [2] and 26 nM in experiment [3]. The compound further returned a T/C in the experiment with Mus musculus [4] of 156%. This compound had a Binding in the experiment filed under Mus musculus [5] of 90%.
With `CC(C)(C)c1cnc(CSc2cnc(Nc3ccc(S(=O)(=O)NCCO)cc3)s2)o1`, the IC50 in the experiment with A2780 turned out to be 69 nM; in experiment [1], 10 nM; in experiment [2] it was 2 nM; in experiment [3] it was 233 nM. In the experiment with Mus musculus [6], this compound gave a T/C of 180%. The Binding in the experiment filed under Mus musculus [5] worked out at 97%.
Take `CC(C)(C)c1cnc(CSc2cnc(NC(=O)Cc3cccnc3)s2)o1`: the half-inhibitory concentration (IC50) in the experiment on A2780 was determined as 240 nM; in experiment [1], 80 nM; in experiment [2], 5 nM; in experiment [3], 1090 nM.
For `CC(C)(C)c1cnc(CSc2cnc(Nc3cccnc3)s2)o1` the same measures were 50 nM, 10 nM, 3 nM and 130 nM.
The like results for `CC(C)(C)c1cnc(CSc2cnc(Nc3ccccn3)s2)o1` were, in that order, 10 nM, 4 nM, 2 nM and 9 nM.
